Assay results from ChEMBL document CHEMBL4145559 (ACS Med Chem Lett, 2018).
Converted amounts (≈) assume the structure as drawn. The source made the active and inactive calls. The rule behind the calls is not given here.

Key:
[1] = test system: Staphylococcus epidermidis; assay: Antimicrobial activity against Staphylococcus epidermidis RP26A; type: functional
How it was run: (§1)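 MICs determined by the standard CLSI broth microdilution method on intact bacteria (E. coli MG1655; S. epidermidis RP26A).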

[2] = Inhibition of Escherichia coli type 1 signal peptidase using peptide substrate after 30 mins by fluorescence assay
How it was run: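 Purified E. coli SPase was assayed with the internally quenched fluorogenic peptide (Dabcyl)-AGHDAHA↓SET-(EDANS), with cleavage at the arrow separating the EDANS donor from the Dabcyl acceptor. IC50 was taken as the half-maximal inhibitory concentration.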

[3] = test system: Yersinia pestis; assay: Antimicrobial activity against Yersinia pestis KIM6+; type: functional
[4] = test system: HEK293; assay: Cytotoxicity against HEK293 cells up to 128 ug/ml after 24 hrs by resazurin dye based fluorescence assay; type: cell-based; settings: human, hek293, 24 h
[5] = test system: Escherichia coli; assay: Antimicrobial activity against Escherichia coli MG1655 by broth micro dilution method; type: functional, organism-based; settings: K-12 substr. MG1655; how it was run: as §1

SMILES | MIC [1] [µg/mL] | IC50 [2] [µg/mL] | MIC [3] [µg/mL] | Activity [4] | Activity [5]
C[C@@H](O)[C@H]1C(=O)N2C(C(=O)O)=C(SCCNC=N)S[C@H]12 | 8 (≈ 25.2 µM) | 1.04 (≈ 3.28 µM) | 16 (≈ 50.4 µM) | Non-Toxic | –
C[C@@H](O)[C@H]1C(=O)N2C(C(=O)O)=C(CCc3ccccn3)S[C@H]12 | 16 (≈ 49.9 µM) | 1.31 (≈ 4.09 µM) | 32 (≈ 99.9 µM) | – | –
C[C@@H](O)[C@H]1C(=O)N2C(C(=O)O)=C(S[C@H]3CCNC3)S[C@H]12 | 8 (≈ 25.3 µM) | 0.8 (≈ 2.53 µM) | 8 (≈ 25.3 µM) | – | –
C[C@@H](O)[C@H]1C(=O)N2C(C(=O)O)=C(S[C@@H]3CN[C@H](C(=O)N(C)C)C3)S[C@H]12 | 32 (≈ 82.6 µM) | 1.22 (≈ 3.15 µM) | 64 (≈ 165 µM) | – | –
CNCCSC1=C(C(=O)O)N2C(=O)[C@H]([C@@H](C)O)[C@H]2S1 | > 128 | 6.37 (≈ 20.9 µM) | > 128 | – | –
C[C@@H](O)[C@H]1C(=O)N2C(C(=O)O)=C(SCCN(C)C)S[C@H]12 | > 128 | 3.95 (≈ 12.4 µM) | > 128 | – | –
C[C@@H](O)[C@H]1C(=O)N2C(C(=O)O)=C(SCCOC(N)=O)S[C@H]12 [Sch-34343] | 4 (≈ 12 µM) | 0.96 (≈ 2.87 µM) | 16 (≈ 47.9 µM) | – | –
C[C@@H](O)[C@H]1C(=O)N2C(C(=O)O)=C(SCCN)S[C@H]12 | 16 (≈ 55.1 µM) | 0.63 (≈ 2.17 µM) | 16 (≈ 55.1 µM) | Non-Toxic | –
C[C@@H](O)[C@H]1C(=O)N2C(C(=O)O)=C(S[C@@H]3CCNC3)S[C@H]12 | 4 (≈ 12.6 µM) | 1.75 (≈ 5.53 µM) | 16 (≈ 50.6 µM) | Non-Toxic | –
C[C@@H](O)[C@H]1C(=O)N2C(C(=O)O)=CS[C@H]12 | 128 (≈ 595 µM) | 2.99 (≈ 13.9 µM) | 128 (≈ 595 µM) | – | inactive
C[C@@H](O)[C@H]1C(=O)N2C(C(=O)O)=C(SCCO)S[C@H]12 | 8 (≈ 27.5 µM) | 1.49 (≈ 5.11 µM) | 32 (≈ 110 µM) | Non-Toxic | –
C[C@@H](O)[C@H]1C(=O)N2C(C(=O)O)=C(S[C@@H]3CC[S+]([O-])C3)S[C@H]12 (stereo not given in full) | 16 (≈ 45.8 µM) | 1.16 (≈ 3.32 µM) | – | – | –
